Here are results for six molecules from ChEMBL document CHEMBL3044632, “Synthesis, crystal structure, and biological activity of 4-methyl-1,2,3-thiadiazole-containing 1,2,4-triazolo[3,4-b][1,3,4]thiadiazoles” (J Agric Food Chem, 2010).

For one data set, the system named is Alternaria solani. As to the kind of experiment: Fungicide activity against Alternaria solani assessed as growth inhibition at 50 ug/mL at 24 to 26 degC measured after 2 days. The data set is classed as functional. The following applies: 48 h, read-out: GI.
For a further data set, the system named is Cercospora beticola. The experiment in a line: Fungicide activity against Cercospora beticola assessed as growth inhibition at 50 ug/mL at 24 to 26 degC measured after 2 days. The data set is classed as functional. The following applies: 48 h, read-out: GI.
Data set [1] deals with Botryosphaeria berengeriana. The experiment in a line: Fungicide activity against Botryosphaeria berengeriana assessed as growth inhibition at 50 ug/mL at 24 to 26 degC measured after 2 days. Type of data set: functional. The following applies: 48 h, read-out: GI.
The next data set concerns Botrytis cinerea. The experiment in a line: Fungicide activity against Botryotinia fuckeliana assessed as growth inhibition at 50 ug/mL at 24 to 26 degC measured after 2 days. Type of data set: functional. The following applies: 48 h, read-out: GI.
The subject of a further data set is Colletotrichum lagenaria. As to the kind of experiment: Fungicide activity against Colletotrichum lagenaria assessed as growth inhibition at 50 ug/mL at 24 to 26 degC measured after 2 days. The data set is classed as functional. The following applies: 48 h, read-out: GI.
In a further data set the test system is Phytophthora infestans. The experiment in a line: Fungicide activity against Phytophthora infestans assessed as growth inhibition at 50 ug/mL at 24 to 26 degC measured after 2 days. Type of data set: functional. The following applies: 48 h, read-out: GI.
The next data set concerns Thanatephorus cucumeris. The experiment in a line: Fungicide activity against Thanatephorus cucumeris assessed as growth inhibition at 50 ug/mL at 24 to 26 degC measured after 2 days. Type of data set: functional. The following applies: 48 h, read-out: GI.
The subject of a further data set is Fusarium oxysporum. The experiment in a line: Fungicide activity against Fusarium oxysporum assessed as growth inhibition at 50 ug/mL at 24 to 26 degC measured after 2 days. The following applies: 48 h, read-out: GI. Type of data set: functional.
The test system of the next data set is Mycosphaerella arachidis. The experiment in a line: Fungicide activity against Mycosphaerella arachidis assessed as growth inhibition at 50 ug/mL at 24 to 26 degC measured after 2 days. The following applies: 48 h, read-out: GI. The data set is classed as functional.
The subject of the next data set is Fusarium graminearum. As to the kind of experiment: Fungicide activity against Fusarium graminearum assessed as growth inhibition at 50 ug/mL at 24 to 26 degC measured after 2 days. Type of data set: functional. The following applies: 48 h, read-out: GI.
For another data set, the system named is Nicotiana tabacum. As to the kind of experiment: Phytotoxicity against Nicotiana tabacum (tobacco) plant at 50 to 500 ug/mL. The data set is classed as organism-based. The following applies: in vivo.
A further data set deals with Tobacco mosaic virus. The experiment in a line: Antiviral activity against Tobacco mosaic virus (TMV) infected leaves assessed as viral inhibition at 50 ug/mL at 25 degC for 72 hr. The data set is classed as functional. The gist of the method: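 Systemic acquired resistance induction was assayed in a tobacco–TMV system. The antivirus inhibition ratio was calculated from the average number of viral lesions on inoculated leaves, relative to the corresponding control.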

A further data set deals with Puccinia triticina. As to the kind of experiment: Fungicide activity against Puccinia triticina assessed as growth inhibition at 50 ug/mL at 24 to 26 degC measured after 2 days. The data set is classed as functional. The following applies: 48 h, read-out: GI.

A word on the inhibition: it is the change of the read-out against control, counted positive when it falls. `Cc1nnsc1C1=NNC2SC(c3ccc(F)cc3)=NN12` (centres undefined): the inhibition of growth at 50 µg/mL with Alternaria solani was determined as 26.3%; with Cercospora beticola, 7.1%; in [1], 18.6%; in the data set on Botrytis cinerea it was 53.3%; in the data set on Colletotrichum lagenaria, 10.3%; in the data set on Phytophthora infestans, 15.6%. The inhibition of growth at 50 µg/mL with Thanatephorus cucumeris was found to be 11.3%; in the data set on Fusarium oxysporum it was 9.3%; in the data set on Mycosphaerella arachidis, 33.1%; in the data set on Fusarium graminearum, 14.3%. Further, the Activity entry with Nicotiana tabacum is reported as “Toxic”. Besides, the inhibition at 50 µg/mL in the data set on Tobacco mosaic virus is 0%.

In the case of `COc1cccc(C2=NN3C(c4snnc4C)=NNC3S2)c1` (centres undefined), the inhibition of growth at 50 µg/mL in the data set with Alternaria solani came out at 23.3%; in the data set on Cercospora beticola, 14.3%; with Puccinia triticina, 31.6%; in [1], 45.2%; in the data set on Colletotrichum lagenaria it was 0%; in the data set with Phytophthora infestans, 17.3%. Also, the inhibition of growth at 50 µg/mL in the data set on Thanatephorus cucumeris worked out at 60.8%; in the data set with Fusarium oxysporum it was 19.4%; with Mycosphaerella arachidis, 18.2%. In the data set on Nicotiana tabacum, the Activity result is “Toxic”. Also, the inhibition at 50 µg/mL in the data set on Tobacco mosaic virus came to 0%.

For the molecule `Cc1nnsc1C1=NNC2SC(c3c(Cl)cccc3Cl)=NN12` (centres undefined), the inhibition of growth at 50 µg/mL with Alternaria solani came to 23.7%; with Cercospora beticola, 28.6%; in data set [1], 37.2%; in the data set on Botrytis cinerea it was 64.4%; in the data set with Colletotrichum lagenaria it was 20.7%; with Phytophthora infestans it was 20%. The inhibition of growth at 50 µg/mL turned out to be 42.3% in the data set with Thanatephorus cucumeris, 13.9% in the data set on Fusarium oxysporum, 23.1% in the data set on Mycosphaerella arachidis and 14.3% in the data set with Fusarium graminearum. The Activity entry in the data set on Nicotiana tabacum was “Toxic”. Further, the inhibition at 50 µg/mL in the data set with Tobacco mosaic virus came to 12.5%.

For `Cc1nnsc1C1=NNC2SC(C(C)(C)C)=NN12` (centres undefined), the inhibition of growth at 50 µg/mL in the data set on Alternaria solani amounted to 16.7%; in the data set on Cercospora beticola, 23.8%; with Puccinia triticina, 26.3%; in data set [1], 17.7%; in the data set with Colletotrichum lagenaria, 5.88%; in the data set with Phytophthora infestans, 14.7%. Also, the results for the inhibition of growth at 50 µg/mL in the data set on Thanatephorus cucumeris, in the data set on Fusarium oxysporum and in the data set on Mycosphaerella arachidis were 56.7%, 13.9% and 36.4%, respectively. The Activity result with Nicotiana tabacum is “Toxic”. For the same molecule, the inhibition at 50 µg/mL in the data set with Tobacco mosaic virus came to 7.89%.

As for `COc1ccccc1C1=NN2C(c3snnc3C)=NNC2S1` (centres undefined), the inhibition of growth at 50 µg/mL in the data set with Alternaria solani was 30%; with Cercospora beticola, 30%; in data set [1], 24.4%; in the data set with Botrytis cinerea, 50%; in the data set on Colletotrichum lagenaria it was 27.3%; in the data set on Phytophthora infestans it was 11.1%. The inhibition of growth at 50 µg/mL is 32.8% in the data set with Thanatephorus cucumeris, 17.2% in the data set on Fusarium oxysporum, 25% in the data set with Mycosphaerella arachidis and 18.2% in the data set with Fusarium graminearum. The Activity entry with Nicotiana tabacum is “Toxic”. In the data set on Tobacco mosaic virus, the inhibition at 50 µg/mL came to 40%.

As for `Cc1nnsc1C1=NNC2SC(COc3ccc(Cl)cc3Cl)=NN12` (centres undefined), the inhibition of growth at 50 µg/mL stood at 31.3% in the data set on Alternaria solani; 20% in the data set on Cercospora beticola; 23.8% in [1]; 19.2% in the data set on Colletotrichum lagenaria; 12.1% in the data set on Phytophthora infestans; 33.3% in the data set with Thanatephorus cucumeris. Also, the results for the inhibition of growth at 50 µg/mL in the data set with Fusarium oxysporum, in the data set with Mycosphaerella arachidis and in the data set on Fusarium graminearum were 3%, 31% and 12.5%, respectively. Also, the Activity result in the data set with Nicotiana tabacum is “Toxic”. For the same molecule, the inhibition at 50 µg/mL in the data set with Tobacco mosaic virus was determined as 0%.
